Tests used:
In vitro release study = format: physicochemical; details: in 24 h, distilled water, 37 °C, 50 rpm
Procedure, shortened: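 Test formulation equivalent to 2 mg drug stirred in USP apparatus II with 200 ml distilled water, […], paddle 50 rpm. At set intervals, 1 ml aliquots were withdrawn, filtered and assayed by HPLC, with fresh medium replaced each time.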

Caco-2 monolayers = assay: Caco-2 permeability study; format: in vitro ADME
[1] = Pharmacokinetics / bioavailability in dogs; format: in vivo
[2] = system: H1650 cancer stem cell xenograft tumor; format: in vivo; details: 20 mg/kg oral gavage
[3] = system: H1650 cancer stem cell orthotopic lung tumor; format: in vivo; details: 20 mg/kg oral gavage, 30 days treatment
Bcl-2 = assay: Western blot of tumor lysates: Bcl-2; format: in vivo, Nu/nu mice; details: densitometry
Procedure, shortened: (§1)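 Nu/nu mice bearing H1650 cancer-stem-cell tumours got vehicle or test compound by oral gavage, solution or self-emulsified form, 20 mg/kg (solution every other day). Tumour nodules were lysed in RIPA pH 8.0 with protease inhibitor; 50 µg protein (BCA) on 10% SDS-PAGE, nitrocellulose, 5% milk/TBST block, antibodies 1:1000, HRP secondary. Signal normalised to β-actin; three replicates, mean ± SEM, one-way ANOVA with Tukey test.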

SOX2 = assay: Western blot of tumor lysates: SOX2; format: in vivo, Nu/nu mice
Procedure, shortened: as §1

Nanog = assay: Western blot of tumor lysates: Nanog; format: in vivo, Nu/nu mice
NF-КB = assay: Western blot of tumor lysates: NF-КB; format: in vivo, Nu/nu mice
Procedure, shortened: as §1

lung tumor tissue = assay: Hematoxylin and eosin staining of lung tumor tissue; format: in vivo, Nu/nu mice
[4] = mouse, in vivo, cited from earlier work
CSCs [5] = details: cited from earlier work
CSCs [6] = details: cited from earlier work; remark: listed apart in the source
[7] = i.v. bolus 0.5 mg/kg, two-compartment model

3, 3-Diindolylmethane-14 [DIM-14]
drug release (In vitro release study): ~ 10% | average Peff, A–B (Caco-2 monolayers; Caco-2, donor pH 6.5, acceptor pH 7.4): approximately 0.26 ± 0.05 × 10^−6 cm/s | average Peff, B–A (Caco-2 monolayers; Caco-2, secretory direction): 0.41 ± 0.09 × 10^−6 cm/s | Volume of distribution (Vd) ([1]; i.v. bolus 0.5 mg/kg): 0.321 L/kg | Volume of distribution at steady state (Vdss) ([1]; i.v. bolus 0.5 mg/kg): 0.319 L/kg | K10 (elimination from central compartment) [1, 7]: 0.003 L/h | K21 (peripheral to central compartment) [1, 7]: 0.15 L/h | absolute oral bioavailability ([1]; oral 3.33 mg/kg): < 10% | decrease in average number of tumor nodules versus control [2]: 29% | decrease in lung tumor volumes [2]: 29% | decrease in lung tumor weights versus vehicle control [2]: 30% | decrease in average number of tumor nodules versus control [3]: 22% | decrease in lung tumor volumes [3]: 34% | decrease in lung tumor weights versus vehicle control [3]: 24% | reduction of β-actin relative Bcl-2 expression versus untreated control tumors (Bcl-2): 1.8 fold | reduction of relative SOX2 expression versus untreated control (SOX2): 1.9 fold | decrease of relative Nanog expression versus untreated control (Nanog): 2.4 fold | expression of NF-КB (NF-КB): significantly down regulated | histological examination of lungs and tracheobronchial epithelium (lung tumor tissue; all groups): no signs of inflammation or edema | tumor microvessels (H & E histology) (lung tumor tissue; treated tumors versus untreated mice): only occasional, isolated microvessels

COc1ccc(C(c2c[nH]c3ccccc23)c2c[nH]c3ccccc23)cc1 [DIM-5]
Oral bioavaibility [4]: 39%

Oc1ccc(C(c2c[nH]c3ccccc23)c2c[nH]c3ccccc23)cc1 [DIM-8]
time to reach Cmax (Tmax) ([4]; po): about 60 min | Oral bioavaibility [4]: 6%

Clc1ccc(C(c2c[nH]c3ccccc23)c2c[nH]c3ccccc23)cc1 [DIM-12]
Oral bioavaibility [4]: 42%

CN(C)C(=N)N=C(N)N [Metformin]
concentrations at which it works against CSCs (CSCs [5]): 100 to 300 µM

CC[C@@H](C(=O)[C@@H](C)[C@@H](O)[C@H](C)[C@@H]1O[C@@H]([C@@H](CC)C(=O)O)CC[C@@H]1C)[C@H]1O[C@]2(C=C[C@@H](O)[C@]3(CC[C@@](C)([C@H]4CC[C@](O)(CC)[C@H](C)O4)O3)O2)[C@H](C)C[C@@H]1C [salinomycin]
reduction of the proportion of CSCs relative to paclitaxel (CSCs [6]): more than 100 fold

Lucifer Yellow [reference compound]
mean permeability of paracellular control (Caco-2 monolayers; Caco-2): < 0.15 ×10⁻⁶ cm/s

Reference: paper PMC5645071 (Journal of controlled release : official journal of the …, 2015)
